{"data": "Measured values gathered from unrelated publications", "target": "Delta-type opioid receptor (OPRD1, Homo sapiens, UniProt P41143)", "note": "Compare with care: the assays were run in different laboratories."}
{"Structure (SMILES)": "C[C@@H](NC(=O)[C@@H](N)Cc1ccc(O)cc1)C(=O)NCC(=O)N[C@@H](Cc1ccccc1)C(=O)N(C)CCC[C@@]1(c2ccc(F)cc2)OCc2cc(C#N)ccc21", "test": "cell-free assay", "Ki [nM]": 57}
{"Structure (SMILES)": "Cc1cc(O)cc(C)c1C[C@H](N)C(=O)N1Cc2ccccc2C[C@H]1C(=O)NCC(=O)NCc1ccc(N)cc1", "test": "ligand displacement, radioligand", "setting": "cell membranes", "Ki [nM]": 2}
{"Structure (SMILES)": "CCCC[C@@H](NC(=O)[C@@H](N)Cc1c(C)cc(O)cc1C)C(=O)NCC(=O)N[C@@H](Cc1ccc(F)cc1)C(=O)N(C)CCC[C@@]1(c2ccc(F)cc2)OCc2cc(C#N)ccc21", "test": "cell-free assay", "Ki [nM]": 0.8}
{"Structure (SMILES)": "CN(C)C1(CNC(=O)/N=N/c2ccc(F)cc2)CCCCC1", "test": "cell-free assay", "Ki [nM]": 12000}
{"Structure (SMILES)": "COc1ccsc1CNCC[C@@]1(c2ccccn2)CCOC2(CCCC2)C1", "test": "cell-free assay", "Ki [nM]": 1400}
{"Structure (SMILES)": "CCCC[C@@H](NC(=O)[C@@H](N)Cc1ccc(O)cc1)C(=O)NCC(=O)N[C@@H](Cc1ccc(F)cc1)C(=O)N(C)CCC[C@@]1(c2ccc(F)cc2)OCc2cc(C#N)ccc21", "test": "cell-free assay", "Ki [nM]": 1.4}
{"Structure (SMILES)": "Cc1cc(O)cc(C)c1C[C@H](N)C(=O)N1Cc2ccccc2C[C@@H]1C(=O)NCC(=O)NCc1ccccc1", "test": "ligand displacement, radioligand", "setting": "cell membranes", "Ki [nM]": 3.2}
{"Structure (SMILES)": "CCCO[C@@]12Cc3cc(-c4ccccc4)cnc3[C@@H]3Oc4c(O)ccc5c4[C@@]31CCN(CC1CC1)[C@@H]2C5", "test": "ligand displacement, radioligand", "setting": "cell membranes", "Ki [nM]": 7.48}
{"Structure (SMILES)": "CCCCC/C=C\\C/C=C\\C/C=C\\C/C=C\\CCCC(=O)O", "test": "ligand displacement, radioligand", "setting": "cell membranes", "Ki [nM]": 4800}
{"Structure (SMILES)": "C[C@@H](NC(=O)[C@@H](N)Cc1ccc(O)cc1)C(=O)NCC(=O)N[C@H](CC(=O)NNC(=O)C[C@H](Cc1ccccc1)NC(=O)CNC(=O)[C@@H](C)NC(=O)[C@@H](N)Cc1ccc(O)cc1)Cc1ccccc1", "test": "ligand displacement, radioligand", "Ki [nM]": 0.72}
{"Structure (SMILES)": "Cc1cc(O)cc(C)c1C[C@H](N)C(=O)N1Cc2ccccc2C[C@H]1C(=O)NCC(=O)NCc1ccc(Cl)cc1", "test": "ligand displacement, radioligand", "setting": "cell membranes", "Ki [nM]": 0.26}
{"Structure (SMILES)": "Cc1cc(/N=N/C(=O)NCC2(N(C)C)CCCCC2)ccc1F", "test": "cell-free assay", "Ki [nM]": 30000}
